Assay results taken from ChEMBL document CHEMBL3792374, “Discovery of a ring-opened derivative of 3-n-butylphthalide bearing NO/H2S-donating moieties as a potential anti-ischemic stroke agent” (Eur J Med Chem, 2016).
Calls of active or inactive are those of the source. The rule behind the calls is not given here.

Legend:
[1] = tested on: Rattus norvegicus; experiment: Antioxidant activity in Sprague-Dawley rat brain tissue model of transient middle cerebral artery occlusion stroke model assessed as increase in glutathione levels per mg of protein at 80 mg/kg […] measured 24 hrs after reperfusion by DTNB assay (reference value: 23.47 nmol); format: functional
[2] = tested on: Rattus norvegicus; experiment: Antioxidant activity in Sprague-Dawley rat brain tissue model of transient middle cerebral artery occlusion stroke model assessed as increase in glutathione peroxidase levels per mg of protein at 80 mg/kg […] measured 24 hrs after reperfusion by DTNB assay relative to control; format: functional
[3] = tested on: Rattus norvegicus; experiment: Antioxidant activity in Sprague-Dawley rat brain tissue model of transient middle cerebral artery occlusion stroke model assessed as increase in glutathione peroxidase levels per mg of protein at 380 mg/kg […] measured 24 hrs after reperfusion by DTNB assay relative to control; format: functional
[4] = Induction of nitric oxide release in potassium phosphate buffer at pH 7.4 at 0.1 mM after 150 mins by Griess assay; format: physicochemical; settings: pH 7.4, 2.5 h, 100 µM
Procedure, shortened: (§1)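 Compound (0.1 mM) in PBS pH 7.4 containing 2% DMSO and 5.0 mM L-cysteine was held at 37 °C for 15–300 min. Samples were taken every 15 min up to 120 min, then every 30 min. Each sample was reacted with Griess reagent for 10 min at 37 °C and absorbance read at 540 nm. Nitrite was quantified from a nitrite standard curve. Means reported; intra-group variation <10%.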

[5] = Induction of nitric oxide release in potassium phosphate buffer at pH 7.4 at 0.1 mM after 180 mins by Griess assay; format: physicochemical; settings: pH 7.4, 3 h, 100 µM; procedure, shortened: as §1
[6] = Induction of nitric oxide release in potassium phosphate buffer at pH 7.4 at 0.1 mM after 240 mins by Griess assay; format: physicochemical; settings: pH 7.4, 4 h, 100 µM; procedure, shortened: as §1
[7] = Induction of nitric oxide release in potassium phosphate buffer at pH 7.4 at 0.1 mM after 300 mins by Griess assay; format: physicochemical; settings: pH 7.4, 5 h, 100 µM; procedure, shortened: as §1
[8] = tested on: Liver; experiment: Induction of hydrogen sulfide release in rat liver homogenate at 100 uM after 60 mins by microplate reader method (reference value: 1.03 to 1.21%); format: functional, tissue-based
Procedure, shortened: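 Compound was incubated at 37 °C for 0–90 min with fresh rat liver homogenate. The reaction was stopped with 1% zinc acetate and 10% trichloroacetic acid. N,N-dimethyl-p-phenylenediamine sulfate in 7.2 M HCl and FeCl3 in 1.2 M HCl were added, and absorbance was read at 670 nm after 10 min. Values were calculated against an NaHS standard curve as cumulative % conversion to H2S, n = 6.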

[9] = Antiplatelet activity in rabbit platelet-rich plasma assessed as inhibition of ADP-induced platelet aggregation at 0.1 mM preincubated for 5 mins followed by addition of ADP measured within 5 mins by Borns turbidimetric method in presence of nitric oxide scavenger carboxy-PTIO; format: functional; settings: Oryctolagus cuniculus
Procedure, shortened: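 Rabbit carotid blood was citrated (3.8%, 9:1). PRP was obtained at 500 g for 10 min and PPP at 3000 g for 10 min. PRP was preincubated in duplicate for 5 min at 37 °C with 0.1 mM compound, plus carboxy-PTIO or BSS where indicated. ADP was then added and maximal light transmission recorded within 5 min, within 3 h of blood collection. Inhibition % was calculated versus control. Mean ± SD of three independent experiments.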

[10] = Induction of nitric oxide release in potassium phosphate buffer at pH 7.4 at 0.1 mM after 15 mins by Griess assay; format: physicochemical; settings: pH 7.4, 0.25 h, 100 µM; procedure, shortened: as §1
[11] = tested on: Rattus norvegicus; experiment: Neuroprotective activity in Sprague-Dawley rat model of transient middle cerebral artery occlusion stroke model assessed as neurological deficit at 80 mg/kg administered via oral gavage for 7 days after ischemia onset measured 24 hrs after middle cerebral artery occlusion by Longa's method; format: functional, organism-based; settings: in the assay text read “before ischemia onset” for “after ischemia onset”
Procedure, shortened: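 Male SD rats (280–320 g) received daily gavage for 7 days, with 0.5% CMC-Na as vehicle. Two hours after the last dose they underwent 2 h MCAO with reperfusion under chloral hydrate anesthesia; core temperature was held at 37 °C. Neurological deficit was scored blinded by Longa's method 24 h after reperfusion, between 10 and 11 a.m. Kruskal–Wallis test followed by Mann–Whitney U test.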

## CCCCC(OC(=O)CN1CCN(CCCCCOc2ccc(-c3cc(=S)ss3)cc2)CC1)c1ccccc1C(=O)Oc1ccc(/C=C/C(=O)OCCO[N+](=O)[O-])cc1OC (racemic)
[1]
  Activity: 25.22 nmol
[2]
  Activity: 29.57%
[3]
  Activity: 69.26%
[4]
  Activity: 10.23 µM
[5]
  Activity: 10.3 µM
[6]
  Activity: 10.35 µM
[7]
  Activity: 10.57 µM
[8]
  Activity: 4.25%
[9]
  inhibition at 100 µM: 29.1%
[10]
  Activity: 3.16 µM
[11]
  Activity: inactive
